The source made the active and inactive calls. The calls are words filed in the database; no cut-off is given here.

In general, IC50 refers to the concentration that gives 50% inhibition.

For assay [1], the system named is A549. Description: Induction of apoptosis in human A549 cells assessed as necrotic cells at 90 nM after 12 hrs by Annexin-V FITC/propidium iodide staining based flow cytometric analysis (reference value: 1.28%). Format: functional.
The subject of assay [2] is A549. Briefly: Induction of apoptosis in human A549 cells assessed as viable cells at 60 nM after 6 hrs by Annexin-V FITC/propidium iodide staining based flow cytometric analysis. Format: functional. Particulars: A549, 6 h, read-out: Activity. The gist of the method:
(§1)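 Time-course: A549 (2×10^5 cells/well, grown overnight) exposed to 60 nM for 6, 12 or 24 h; untreated control. Cells trypsinized, washed in cold PBS, stained 15 min with Annexin V-FITC in binding buffer, then PI, and read by flow cytometry; duplicate experiments.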

The test system of assay [3] is A549. Briefly: Induction of apoptosis in human A549 cells assessed as viable cells at 60 nM after 24 hrs by Annexin-V FITC/propidium iodide staining based flow cytometric analysis. Format: functional. Conditions: A549, 24 h, read-out: Activity. Put shortly: as §1
The test system of assay [4] is A549. Briefly: Inhibition of colony formation in human A549 cells at 5 nM incubated for 3 days followed by further incubation in drug-free medium and measured after 15 days by crystal violet staining-based inverted microscopic analysis. Format: functional, cell-based. The gist of the method:
(§2)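 500 A549 cells/well incubated 24 h, then treated with 5, 10 or 20 nM for 3 days, followed by drug-free medium changed every 3 days. At day 15 after plating, colonies fixed in 95% ethanol 15 min, stained with 0.1% crystal violet, counted (colony = over 100 cells); mean ± SD of three independent experiments.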

Assay [5] has as its system A549. Briefly: Induction of apoptosis in human A549 cells assessed as nuclear fragmentation at 90 nM after 24 hrs by […] staining-based confocal laser scanning microscopic analysis. Format: functional, cell-based. Put shortly:
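A549 exposed to 30, 60 and 90 nM for 24 h, stained with Hoechst 33342, imaged by confocal laser scanning microscopy; strongly blue-fluorescent nuclei scored as apoptotic.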

For assay [6], the system named is A549. Description: Induction of apoptosis in human A549 cells assessed as reduction in Bcl-2 expression at 30 to 90 nM by Western blot analysis. On the technique in general: A western blot detects proteins with antibodies after separation by electrophoresis.
Assay [7] concerns A549. Description: Induction of apoptosis in human A549 cells assessed as late apoptotic cells at 60 nM after 6 hrs by Annexin-V FITC/propidium iodide staining based flow cytometric analysis. Format: functional. The gist of the method: as §1
Assay [8] deals with A549. Briefly: Induction of apoptosis in human A549 cells at 60 nM by Annexin-V FITC/propidium iodide staining based flow cytometric analysis. Format: functional, cell-based. Particulars: TDE = time-dependent effect.
Assay [9] concerns A549. Description: Inhibition of colony formation in human A549 cells at 10 to 20 nM incubated for 3 days followed by further incubation in drug-free medium and measured after 15 days by crystal violet staining-based inverted microscopic analysis. Format: functional, cell-based. Put shortly: as §2
For assay [10], the system named is A549. Briefly: Cell cycle arrest in human A549 cells assessed as accumulation at G1 phase at 30 nM after 24 hrs by propidium iodide/RNase A staining-based flow cytometric analysis (reference value: 57.41%). Format: functional.
For assay [11], the system named is A549. Description: Cell cycle arrest in human A549 cells assessed as accumulation at S phase at 90 nM after 24 hrs by propidium iodide/RNase A staining-based flow cytometric analysis (reference value: 12.57%). Format: functional. On the technique in general: Flow cytometry measures light scatter and fluorescence of single cells or particles in a stream.
A further assay deals with HCT-116. Briefly: Antiproliferative activity against human HCT116 cells assessed as reduction in cell viability measured after 72 hrs by MTT assay. Format: functional, cell-based. Particulars: Homo sapiens, HCT-116, 72 h; read-out: IC50. The gist of the method:
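Cells seeded 5×10^3/well, cultured overnight, then exposed to 10, 1, 0.1, 0.01, 0.001 and 0.0001 µM (from 10 mM DMSO stocks diluted in medium; vehicle 1% DMSO PBS) for 72 h at 37 °C. Medium replaced with 0.5 mg/mL MTT for 4 h, formazan dissolved in DMSO, A570 read. IC50 as mean ± SD of three independent experiments.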

The subject of assay [12] is A549. Briefly: Induction of apoptosis in human A549 cells assessed as increase in caspase3 expression by Western blot analysis. Format: functional, cell-based. The gist of the method:
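A549 treated 30, 60 and 90 nM for 24 h; lysates normalized by BCA, 30 μg protein denatured in SDS buffer at 100 °C 8 min, SDS-PAGE, PVDF transfer, blocked in 5% milk/TBS-0.05% Tween 2 h, primary antibodies overnight at 4 °C, HRP anti-rabbit IgG 2 h, ECL detection; β-actin loading control.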

In assay [13] the test system is A549. Description: Cell cycle arrest in human A549 cells assessed as accumulation at G2 phase at 90 nM after 24 hrs by propidium iodide/RNase A staining-based flow cytometric analysis (reference value: 30.02%). Format: functional.
For assay [14], the system named is A549. Description: Cell cycle arrest in human A549 cells assessed as accumulation at S phase at 60 nM after 24 hrs by propidium iodide/RNase A staining-based flow cytometric analysis (reference value: 12.57%). Format: functional.
The test system of a further assay is A-375. Briefly: Antiproliferative activity against human A375 cells assessed as reduction in cell viability measured after 72 hrs by MTT assay. Format: functional, cell-based. Particulars: A-375, 72 h. The gist of the method: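 Cells seeded at 5×10^3 per well and cultured overnight, then exposed for 72 h at 37 °C to six concentrations from 10 µM down to 0.0001 µM (from 10 mM DMSO stock diluted in medium; vehicle 1% DMSO in PBS). MTT at 0.5 mg/mL was added for 4 h, formazan dissolved in DMSO, and A570 read. IC50 given as mean ± SD of three independent experiments.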
Background: Tetrazolium assays rely on reduction of a dye to a coloured formazan, in cell work by metabolically active cells.

`COc1cc(C[C@H]2NC(=O)[C@H](C(C)C)N(C)C(=O)/C(C)=C/C[C@@H](OC)/C(C)=C/C=C/[C@@H](C)[C@@H](c3ccccc3)OC(=O)[C@H](C(C)C)NC2=O)ccc1O`: the Activity in the assay on A549 [1] is 12.85%; in the assay with A549 [7], 5.08%; in the assay on A549 [8], “Tde”; in the assay with A549 [10], 49.14%; in the assay with A549 [11], 4.46%; in the assay with A549 [12], “Dose-dependent effect”. For the same molecule, the Activity is given as 57.73% with A549 [13] and 14.75% with A549 [14]. Moreover, the viability at 0.06 µM came to 92.3% with A549 [2] and 54.4% in the assay on A549 [3]. For the same molecule, the inhibition entry in the assay with A549 [4] and in the assay on A549 [9] was “Active” throughout. In addition, the outcome with A549 [5] and in the assay on A549 [6] was Active. The half-inhibitory concentration (IC50) in the assay on HCT-116 is 0.0485 µM; in the assay with A-375, 0.0043 µM.

The values above are taken from ChEMBL document CHEMBL4346669, “Novel nannocystin A analogues as anticancer therapeutics: Synthesis, biological evaluations and structure-activity relationship studies” (Eur J Med Chem, 2019).
